Laboratory results from ChEMBL document CHEMBL3813598, “Development of hydroxy-based sphingosine kinase inhibitors and anti-inflammation in dextran sodium sulfate induced colitis in mice” (Bioorg Med Chem, 2016).
Calls of active or inactive are those of the source. The rule behind the calls is not given here.

Tests used:
[1] = target: Sphingosine kinase 1 (Homo sapiens, UniProt Q9NYA1); test: Inhibition of GST-tagged full length human recombinant SPHK1 expressed in baculovirus using sphingosine as substrate preincubated for 10 mins measured after 1 hr by ADP-quest assay
[2] = target: T1, Sphingosine kinase 2 (Homo sapiens, UniProt Q9NRA0); test: Inhibition of GST-tagged full length human recombinant SPHK2 expressed in baculovirus using sphingosine as substrate preincubated for 10 mins measured after 1 hr by ADP-quest assay
T1 sequence (Q9NRA0 whole entry): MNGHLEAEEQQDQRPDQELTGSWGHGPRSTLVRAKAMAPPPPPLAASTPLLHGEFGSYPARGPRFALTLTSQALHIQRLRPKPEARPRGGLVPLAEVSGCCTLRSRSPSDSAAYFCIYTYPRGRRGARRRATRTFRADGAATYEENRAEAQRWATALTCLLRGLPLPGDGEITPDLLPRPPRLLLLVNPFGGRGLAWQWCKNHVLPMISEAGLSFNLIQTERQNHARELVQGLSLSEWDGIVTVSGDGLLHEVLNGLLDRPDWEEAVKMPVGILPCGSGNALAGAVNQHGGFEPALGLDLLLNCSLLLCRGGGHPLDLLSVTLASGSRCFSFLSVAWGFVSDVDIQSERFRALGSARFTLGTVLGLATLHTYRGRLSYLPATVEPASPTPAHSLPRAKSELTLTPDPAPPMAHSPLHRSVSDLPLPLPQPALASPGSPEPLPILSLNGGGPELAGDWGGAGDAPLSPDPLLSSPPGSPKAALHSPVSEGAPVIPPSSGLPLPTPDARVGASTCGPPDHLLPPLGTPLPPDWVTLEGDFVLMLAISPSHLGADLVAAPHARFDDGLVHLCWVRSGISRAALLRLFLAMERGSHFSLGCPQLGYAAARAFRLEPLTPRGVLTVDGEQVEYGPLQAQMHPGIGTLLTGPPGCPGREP
In short: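 Human recombinant SphK1 or SphK2 with sphingosine substrate and ATP, tested in 384-well format. Enzyme was preincubated with compound for 10 min, then the reaction ran at 28 °C for 1 h. ADP Quest reagents A and B were added for 30 min at room temperature. Fluorescence was read at Ex 530/Em 590 nm. Values are mean of n = 3 in triplicate.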

[3] = tested on: Mus musculus; test: Antiinflammatory activity in DSS- induced C57BL/6 mouse colon colitis model assessed as inhibition of COX2 expression at 5 to 10 mg/kg, ip after 24 hrs by hematoxylin staining based assay; format: functional, organism-based
In short: (§1)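 Colons come from the same DSS model, fixed in 10% buffered formalin for at least 24 h. Paraffin sections were deparaffinized. Antigen was retrieved in 10 mM sodium citrate with 0.1% Tween 20 at 100 °C for 20 min. Primary antibody was applied in PBS with 5% BSA and 10% goat serum, then HRP polymer at room temperature for 30 min. Detection was DAB with hematoxylin counterstain. IL-6 and COX-2 positive labeling was counted automatically. Mean ± SD.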

[4] = tested on: Mus musculus; test: Antiinflammatory activity in DSS- induced C57BL/6 mouse colon colitis model assessed as mucosal/submucosal lesion at 10 mg/kg, ip after 24 hrs by hematoxylin/eosin staining based assay; format: functional, organism-based
In short: (§2)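 Colitis induced in female C57BL/6 mice as 2.5% DSS in drinking water for 5 days, then 5 days of water. Dosing ip or 5-ASA ig until sacrifice at day 10. Colons fixed in 10% buffered formalin (pH 7.4) for at least 24 h. Sections scored for cellular infiltration, mucosal lesion and crypt damage to give a histologic score.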

[5] = tested on: Mus musculus; test: Antiinflammatory activity in DSS- induced C57BL/6 mouse colitis model assessed as body weight at 5 mg/kg, ip after 10 days (reference value: 15.69 +/- 0.65 g); format: functional
In short: (§3)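 Female C57BL/6 mice, 6–8 weeks, randomized into five groups. Colitis induced by 2.5% w/v DSS in drinking water for 5 days, then 5 days of normal water. Test agent given ip at 5 or 10 mg/kg, or 5-ASA ig at 50 mg/kg, until study end. Controls were water plus vehicle and DSS plus vehicle. Body weight recorded daily; colon length taken at sacrifice on day 10. Mean ± SD, n = 10.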

[6] = tested on: Mus musculus; test: Antiinflammatory activity in DSS- induced C57BL/6 mouse colon colitis model assessed as inhibition of IL6 expression at 5 to 10 mg/kg, ip after 24 hrs by hematoxylin staining based assay; format: functional, organism-based; in short: as §1
[7] = tested on: Mus musculus; test: Antiinflammatory activity in DSS- induced C57BL/6 mouse colitis model assessed as change in body weight at 5 to 10 mg/kg, ip after 7 days; format: functional, organism-based; in short: as §3
[8] = tested on: Mus musculus; test: Antiinflammatory activity in DSS- induced C57BL/6 mouse colitis model assessed as colon length at 5 mg/kg, ip after 10 days (reference value: 45.68 +/- 1.34 mm); format: functional; in short: as §3
[9] = tested on: Mus musculus; test: Antiinflammatory activity in DSS- induced C57BL/6 mouse colitis model assessed as colon length at 10 mg/kg, ip after 10 days (reference value: 45.68 +/- 1.34 mm); format: functional; in short: as §3
[10] = tested on: Mus musculus; test: Antiinflammatory activity in DSS- induced C57BL/6 mouse colon colitis model assessed as cellular infiltration of mononuclear macrophages/neutrophils at 10 mg/kg, ip after 24 hrs by hematoxylin/eosin staining based assay; format: functional, organism-based; in short: as §2
[11] = tested on: Mus musculus; test: Antiinflammatory activity in DSS- induced C57BL/6 mouse colitis model assessed as body weight at 10 mg/kg, ip after 10 days (reference value: 15.69 +/- 0.65 g); format: functional; in short: as §3
[12] = tested on: Mus musculus; test: Antiinflammatory activity in DSS- induced C57BL/6 mouse colon colitis model assessed as degeneration/necrosis of crypt cells at 10 mg/kg, ip after 24 hrs by hematoxylin/eosin staining based assay; format: functional, organism-based; in short: as §2

Sequence of Sphingosine kinase 1 (Q9NYA1 whole entry): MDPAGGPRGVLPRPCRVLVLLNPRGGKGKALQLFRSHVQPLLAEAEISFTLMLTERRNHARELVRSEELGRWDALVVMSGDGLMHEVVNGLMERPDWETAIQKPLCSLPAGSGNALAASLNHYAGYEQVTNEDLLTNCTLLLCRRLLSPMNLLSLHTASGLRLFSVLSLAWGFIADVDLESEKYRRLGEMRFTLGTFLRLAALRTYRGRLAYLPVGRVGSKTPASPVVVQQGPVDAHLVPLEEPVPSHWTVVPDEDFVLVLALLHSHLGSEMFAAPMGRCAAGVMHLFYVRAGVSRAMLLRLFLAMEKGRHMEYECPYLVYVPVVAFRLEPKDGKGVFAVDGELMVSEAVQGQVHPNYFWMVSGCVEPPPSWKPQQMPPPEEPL

COc1cccc(COc2ccc(/C=N/NC(=O)c3cc(O)c(O)c(O)c3)cc2)c1
IC50 [1]: 4.36 µM
IC50 [2]: 2170 nM
inhibition [3]: Active
Activity [4]: Active
Activity [5]: 17.1 g
inhibition [6]: Active
Activity [7]: inactive
Activity [8]: 53.04 mm
Activity [9]: 51.41 mm
Activity [10]: Active
Activity [11]: 17.5 g
Activity [12]: Active
